Legend:
[1] = Cytotoxicity against human HepG2(2.2.15) cells after 24 hrs by neutral red dye uptake assay; type: cell-based; conditions: for CC50: hepg2 2.2.15, 24 h; for CC50 at 24 h: HepG2(2.2.15) cells
Procedure, shortened: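 Confluent chronically HBV-producing 2.2.15 cultures given nine consecutive daily doses of compound; neutral red dye uptake read 24 hr after the last dose.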

Hepatitis B virus [2] = assay: Antiviral activity against Hepatitis B virus infected in human HepG2(2.2.15) cells assessed as decrease in extracellular viral DNA measured 24 hrs after last dose; type: functional, organism-based; conditions: HepG2 2.2.15, 24 h
Procedure, shortened: (§1)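 Confluent 2.2.15 cells (HepG2 line chronically producing HBV) in 96-well culture; nine consecutive daily doses of compound. HBV DNA (extracellular virion or intracellular replication intermediates) quantified by blot hybridization 24 hr after the last dose. Cytotoxicity measured by neutral red uptake 24 hr after the last dose.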

Hepatitis B virus [3] = assay: Antiviral activity against Hepatitis B virus infected in human HepG2(2.2.15) cells assessed as decrease in intracellular viral DNA measured 24 hrs after last dose; type: functional, organism-based; conditions: HepG2 2.2.15, 24 h; procedure, shortened: as §1
[4] = Selectivity index, ratio CC50 for human HepG2(2.2.15) cells to EC90 for decrease in extracellular viral DNA in Hepatitis B virus infected human HepG2(2.2.15) cells; type: toxicity; conditions: read-out: Selectivity Index
Procedure, shortened: (§2)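 Ratio of CC50 to EC90 in confluent 2.2.15 cells treated with nine consecutive daily doses. Both read 24 hr after the last dose. CC50 = concentration halving neutral red uptake versus untreated cultures. EC values were run in triplicate.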

[5] = Selectivity index, ratio CC50 for human HepG2(2.2.15) cells to EC90 for decrease in intracellular viral DNA in Hepatitis B virus infected human HepG2(2.2.15) cells; type: toxicity, cell-based; conditions: read-out: Selectivity Index; procedure, shortened: as §2
[6] = Inhibition of CYP450; type: ADME
Procedure, shortened: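 Screened for inhibition against a panel of 14 CYP isozymes.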

Blood = assay: Metabolic stability in human blood after 1 hr; type: ADME, tissue-based
Procedure, shortened: (§3)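 Incubated 1 hour in human whole blood or plasma, then stability assessed.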

Plasma [7] = assay: Metabolic stability in human plasma after 1 hr; type: ADME, cell-free; procedure, shortened: as §3
[8] = Metabolic stability in human liver microsomes assessed as compound remaining after 60 mins; type: ADME, Microsome; conditions: read-out: Stability
Procedure, shortened: (§4)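 Incubated 60 minutes with human liver microsomes or S9 fraction; read-out is percent of parent compound remaining.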

[9] = Metabolic stability in human liver S9 fraction assessed as compound remaining after 60 mins; type: ADME, subcellular; conditions: read-out: Stability; procedure, shortened: as §4
[10] = Protein binding in plasma; type: ADME, cell-free; conditions: read-out: PPB
Plasma [11] = assay: Protein binding in human plasma; type: ADME, cell-free

Row | SMILES | CC50 [1] [µM] | EC50 (Hepatitis B virus [2]) [µM] | EC90 (Hepatitis B virus [2]) [µM] | CC50 at 24 h [1] [µM] | EC50 (Hepatitis B virus [3]) [µM] | EC90 (Hepatitis B virus [3]) [µM] | selectivity ratio [4] | selectivity ratio [5] | inhibition (INH) [6] | Stability (Blood) | Stability (Plasma [7]) | remaining at 1 h [8] [%] | remaining at 1 h [9] [%] | fraction unbound [10] | PPB (Plasma [11]) [%]
1 | O=C(Nc1nccs1)c1ccccc1O | 16 | > 10 | > 10 | – | – | – | – | – | – | – | – | – | – | – | –
2 | CS(=O)(=O)c1cnc(NC(=O)c2ccccc2O)s1 | – | > 10 | > 10 | > 100 | > 10 | – | – | – | – | – | – | – | – | – | –
3 | O=C(Nc1ncc(Cl)s1)c1ccccc1O | 38 | 0.33 | 0.89 | – | 1 | 2.9 | 43 | 13 | – | – | – | – | – | – | –
4 | Cc1ccc(O)c(C(=O)Nc2ncc(Cl)s2)c1 | – | 0.33 | 0.83 | 100 | 0.9 | 2 | > 120 | > 51 | Not Active | Stable | Stable | 16 | 6 | < 0.01 | –
5 | Cc1cccc(C(=O)Nc2ncc(Cl)s2)c1O | 100 | > 10 | > 10 | – | > 10 | > 10 | – | – | – | – | – | – | – | – | –
6 | Cc1ccc(C(=O)Nc2ncc(Cl)s2)c(O)c1 | – | 1 | 3.3 | 100 | 2.7 | 6.3 | > 30 | > 16 | – | – | – | – | – | – | –
7 | Cc1cccc(C(=O)Nc2ncc(Br)s2)c1O | – | 3.5 | 9 | > 100 | 7.6 | 22 | > 11 | > 4.5 | – | – | – | – | – | – | –
8 | O=C(Nc1ncc(Br)s1)c1ccccc1O | – | 1.2 | 4 | > 100 | 2.9 | 8.7 | > 25 | > 12 | – | – | – | – | – | – | –
9 | O=C(Nc1ncc(F)s1)c1ccccc1O | 51 | 3.1 | 12 | – | – | – | 4.3 | – | – | – | – | – | – | – | –
10 | O=C(Nc1ncc(Br)s1)c1cccc(Cl)c1O | 30 | 0.32 | 2 | – | 0.59 | 3.9 | 15 | 7.7 | – | – | – | – | – | – | –
11 | O=C(Nc1ncc(Br)s1)c1ccc(F)cc1O | 12 | 2.1 | 5.6 | – | – | – | 2.1 | – | – | – | – | – | – | – | –
12 | O=C(Nc1ncc(Br)s1)c1cc(Cl)ccc1O | 45 | 0.21 | 1.1 | – | 3.5 | 11 | 41 | 4.1 | – | – | – | – | – | – | –
13 | O=C(Nc1ncc(-c2ccc(Cl)cc2)s1)c1ccccc1O | – | > 10 | > 10 | > 100 | > 10 | > 10 | – | – | – | – | – | – | – | – | –
14 | Cc1cccc(C(=O)Nc2nc(-c3ccccc3)cs2)c1O | – | 0.22 | 0.73 | > 100 | 7.8 | 30 | > 137 | 3.3 | – | – | – | – | – | – | –
15 | O=C(Nc1nc(-c2ccccc2)cs1)c1cccc(Cl)c1O | – | 0.15 | 0.6 | > 100 | – | – | > 166 | – | – | – | – | – | – | – | –
16 | CC(=O)Nc1cnc(NC(=O)c2ccccc2O)s1 | – | > 10 | > 10 | > 100 | > 10 | > 10 | – | – | – | – | – | – | – | – | –
17 | CS(=O)(=O)c1csc(NC(=O)c2ccccc2O)n1 | – | > 10 | > 10 | > 100 | – | – | – | – | – | – | – | – | – | – | –

Row | SMILES | CC50 [1] [µM] | EC50 (Hepatitis B virus [2]) [µM] | EC90 (Hepatitis B virus [2]) [µM] | CC50 at 24 h [1] [µM] | EC50 (Hepatitis B virus [3]) [µM] | EC90 (Hepatitis B virus [3]) [µM] | selectivity ratio [4] | selectivity ratio [5] | inhibition (INH) [6] | Stability (Blood) | Stability (Plasma [7]) | remaining at 1 h [8] [%] | remaining at 1 h [9] [%] | fraction unbound [10] | PPB (Plasma [11]) [%]
18 | N#Cc1cnc(NC(=O)c2ccccc2O)s1 | – | 3.2 | 9.4 | > 100 | 5.5 | 14 | > 11 | > 7.1 | – | – | – | – | – | – | –
19 | COC(=O)c1cnc(NC(=O)c2ccccc2O)s1 | 15 | > 10 | > 10 | – | – | – | – | – | – | – | – | – | – | – | –
20 | O=C(Nc1ncc(C(F)(F)F)s1)c1ccccc1O | – | 3.8 | 11 | > 100 | 9.1 | 27 | > 9.1 | > 3.7 | – | – | – | – | – | – | –
21 | CCOC(=O)Oc1ccccc1C(=O)Nc1ncc([N+](=O)[O-])s1 | 9.9 | 0.21 | 0.69 | – | 0.54 | 1.8 | 13 | 5.5 | – | – | – | – | – | – | –
22 | CC(C)c1cnc(NC(=O)c2ccccc2O)s1 | – | > 10 | > 10 | > 100 | > 10 | > 10 | – | – | – | – | – | – | – | – | –
23 | CC(=O)Oc1ccccc1C(=O)Nc1ccc(Br)cc1 | – | 0.76 | 3 | > 100 | 2.1 | 6.8 | > 33 | > 15 | – | – | – | – | – | – | –
24 | Cc1cc([N+](=O)[O-])c(Cl)cc1NC(=O)c1ccccc1O | 89 | 0.28 | 0.73 | – | 0.66 | 1.7 | 122 | 52 | – | – | – | – | – | – | –
25 | CC(=O)Oc1ccccc1C(=O)Nc1cc(C(F)(F)F)cc(C(F)(F)F)c1 | – | 3.8 | 14 | > 100 | – | – | > 7.1 | – | – | – | – | – | – | – | –
26 | CC(=O)Oc1ccccc1C(=O)Nc1ccc(I)cc1 | – | 0.2 | 1.2 | > 100 | 0.73 | 3.3 | > 83 | > 30 | – | – | – | – | – | – | –
27 | O=C(Nc1ccc([N+](=O)[O-])cc1)c1ccccc1O | – | > 10 | > 10 | > 100 | – | – | – | – | – | – | – | – | – | – | –
28 | CC(=O)Oc1ccccc1C(=O)Nc1ccc(Cl)cc1 | – | 3.5 | 9.7 | > 100 | – | – | 11 | – | – | – | – | – | – | – | –
29 | O=C(Nc1ccc(Cl)cc1)c1ccccc1O | – | > 10 | > 10 | > 100 | – | – | – | – | – | – | – | – | – | – | –
30 | O=C(Nc1cc(C(F)(F)F)ccc1Cl)c1ccccc1O | – | 3.7 | 13 | > 100 | – | – | – | – | – | – | – | – | – | – | –
31 | O=C(Nc1nc(-c2ccccc2)cs1)c1ccccc1O | 22 | 5.6 | 21 | – | – | – | 1 | – | – | – | – | – | – | – | –
32 | O=C(Nc1ccc([N+](=O)[O-])cc1Cl)c1cc(Cl)ccc1O [NICLOSAMIDE] | – | – | > 10 | > 100 | – | – | – | – | – | – | – | – | – | – | –
33 | O=C(Nc1ncc([N+](=O)[O-])s1)c1ccccc1O [TIZOXANIDE] | – | 0.15 | 0.58 | > 100 | 0.46 | 1.2 | > 172 | > 83 | – | – | – | – | – | – | > 95

Reference: ChEMBL document CHEMBL1800054, “Thiazolides as novel antiviral agents. 1. Inhibition of hepatitis B virus replication” (J Med Chem, 2011)
